# Sampled rows, rich in hits. Any-hit rate of the full collection: about 1.6%.
# C8 TRAIL sens – sensitizes caspase-8 expressing cells to TRAIL | NB7+C8 cells + TRAIL, ATPlite viability luminescence | inhibition (viability loss, TRAIL sensitization), % at 10 µM | 1% of 360,000 active;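 active means compounds causing at least 50% loss of cell viability in the single-dose screen, relative to plate controls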
# FLuc stim CS – affects firefly luciferase, flagging false hits in luciferase stimulation screens. P08659. ATPlite luciferase biochemical, luminescence, 10 min; 0 = ATP-free wells, 1 = DMSO control. activation factor at 10 µM. 200,000 tested, under 10 active;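 active means luciferase activation factor, scaled between plate controls, of at least 2 with compound at 10 µM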
# Target sequence (P08659 whole entry, looked up): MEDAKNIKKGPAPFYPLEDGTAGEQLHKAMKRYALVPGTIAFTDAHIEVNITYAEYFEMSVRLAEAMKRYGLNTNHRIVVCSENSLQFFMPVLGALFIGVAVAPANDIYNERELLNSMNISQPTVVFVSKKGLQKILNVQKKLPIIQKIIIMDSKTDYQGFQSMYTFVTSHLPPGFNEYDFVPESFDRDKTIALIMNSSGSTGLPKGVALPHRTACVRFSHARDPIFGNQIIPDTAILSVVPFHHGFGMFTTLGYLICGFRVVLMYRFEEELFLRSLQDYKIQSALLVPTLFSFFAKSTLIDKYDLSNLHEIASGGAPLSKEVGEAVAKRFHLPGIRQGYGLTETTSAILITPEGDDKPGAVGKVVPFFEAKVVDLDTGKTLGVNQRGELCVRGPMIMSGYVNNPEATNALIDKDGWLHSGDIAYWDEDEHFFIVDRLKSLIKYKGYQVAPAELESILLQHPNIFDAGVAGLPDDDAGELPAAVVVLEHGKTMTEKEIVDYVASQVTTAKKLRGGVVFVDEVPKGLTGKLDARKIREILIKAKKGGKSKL
#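 Assay system – cell-free luciferase reagent · Medium – PBS-based ATP solution · Dosing – test compounds dosed from 2 mM stocks in 100% DMSO · Timing – 10 min, room temperature · Technique – light output (luminescence) · Measure – luminescence gain marking luciferase activators · Controls – No-ATP low control, compound-free enzyme-plus-ATP high control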
# PPC-1+TRAIL kill – kills PPC-1 cancer cells in the presence of TRAIL. 0.41% of 220,000 active. PPC-1 cells + TRAIL, ATPLite viability luminescence. cell killing (% activity), % at 4 µM or 5 µM. AID 1443;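 active means cell killing above 50% in the first pass at 4 µM, then a duplicate retest at 5 µM averaging 50% or more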;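 further: plate controls were cells with TRAIL plus DMSO for no effect and medium-only wells lacking cells for full effect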
# FLuc inh counter – inhibits firefly luciferase, flagging false hits in luciferase inhibition screens. inhibition, % at 10 µM. AID 1006. 1.5% of 200,000 active. ATPLite firefly luciferase biochemical luminescence, 10 min;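 active means inhibition above about 50% when tested at 10 µM, limit read from the data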
# The depositor's hits bear a star; / = no result shown.
SMILES,C8 TRAIL sens,FLuc stim CS,PPC-1+TRAIL kill,FLuc inh counter
Cc1ccc(CN=c2c([N+](=O)[O-])nn(-c3cccc(C)c3)n2O)cc1,49*,1.1,16,-6
COc1cccc(/C=N/Nc2ncnc(N)c2[N+](=O)[O-])c1OC,43,0.2,-2,78*
COc1ccc(C(=O)Nc2ccccc2C(=O)Nc2ccccc2)cc1,32,/,/,/
CCC(=O)Nc1cccc(-c2ccc(N3CCN(C)CC3)nn2)c1,10,/,/,/
c1csc(-c2nn3c(Cn4cnc5ccccc54)nnc3s2)c1,-15,1.1,25,-5
CC(C)CCNC(=S)Nc1ccc2nc3n(c(=O)c2c1)CCCCC3,12,1,-15,-4
O=C(Cn1ncc(Cl)c(Cl)c1=O)N1CCc2ccccc21,96*,1,31,5
C#CCOCCOCCOCCNc1nc(N2CCN(C(=O)CCCCCCCCCCNC(=O)[C@H](CCCCN)n3cc(C[C@@H](C)CC)nn3)CC2)nc(N2CCN(C(=O)CCCCCCCCCCNC(=O)[C@H](CCCCN)n3cc(C[C@@H](C)CC)nn3)CC2)n1,95*,/,/,/
Cc1nc(SCC(=O)N2CCCCCC2)[nH]c(=O)c1C,-13,/,/,/
Cc1ccc(N/N=C(\C#N)C(=N)N2CCCCCC2)cc1,31,0.5,42,51*
O=C(c1ccsc1)N1CCCC(Nc2ccc(F)c(F)c2)C1 (configuration not stated),-7,/,/,/
Cc1ccc(C(=O)OCC(=O)NC(=O)c2ccccc2)o1,-8,/,/,/
N/C(=N\OC(=O)c1ccc(Br)cc1)c1ccccc1,84*,0.1,2,95*
O=C(/C=C/Sc1ccccc1)c1ccccc1,-3,0.1,19,88*
Cc1ccc2c(c1)S/C(=C\c1cccc[n+]1C)N2CCO,10,/,/,/
CSc1nnc(NC(=O)c2nc(S(=O)(=O)Cc3ccccc3F)ncc2Cl)s1,81*,/,/,/
COCCN(C(=O)COC(=O)c1c(NC(C)=O)sc(C)c1C)c1c(N)n(Cc2ccccc2)c(=O)[nH]c1=O,51*,/,/,/
O=C(Cn1cnc2cc([N+](=O)[O-])ccc2c1=O)NCCc1ccc(F)cc1,-11,1.1,21,-5
COc1ccc(C)cc1NC(=O)NCc1ccccc1F,33,0.3,30,68*
O=C(CCCc1ccccc1)NCCc1ccccc1,-14,/,/,/
Cc1ccc(C(=O)Nc2nnc(SCC(=O)N3CCCc4ccccc43)s2)cc1,97*,0,95*,98*
C/C(=N\NC(=O)c1ccc(F)cc1)c1ccccn1,55*,/,/,/
Cc1ccc(C(=O)O)cc1N1C(=O)c2cccc3c([N+](=O)[O-])ccc(c23)C1=O,17,/,/,/
N#Cc1c(C#N)c(SSc2c(C#N)c(C#N)c(N)n2-c2ccccc2)n(-c2ccccc2)c1N,79*,/,/,/
N/C(CCS(=O)(=O)c1ccc(Cl)cc1)=N\OC(=O)c1ccccc1C(F)(F)F,55*,/,31,/
SMILES,C8 TRAIL sens,FLuc stim CS,PPC-1+TRAIL kill,FLuc inh counter
Cc1cc2nc(-c3ccc(SCC(=O)N4CCc5ccccc54)nc3)[nH]c2cc1C,81*,0.2,45,82*
CC12C(=O)N(c3nccs3)C(=O)C1(C)C1CCC2O1 (configuration not stated),-7,/,/,/
COc1ccc2oc(-c3ccco3)cc(=O)c2c1,13,0.4,16,59*
O=C(Cn1ncc(Cl)c(Cl)c1=O)c1ccc2c(c1)OCCO2,89*,/,/,/
CCc1cccc(NS(=O)(=O)c2ccc(-n3cccn3)cc2)c1,20,/,/,/
CCCSc1ccc2nc(-c3ccccc3)cn2c1,92*,0,85*,95*
COc1c(OC(C)=O)ccc(/C=C/c2ccc3cccc(OCc4ccccc4)c3n2)c1[N+](=O)[O-],49*,0.8,21,18
CCc1ccc2oc(-c3cc(N=Cc4cccc(OC)c4O)ccc3O)nc2c1,/,0.2,37,84*
O=C(O)c1cc(-c2c[nH]c3ccccc23)nc2cc3ccccc3cc12,52*,/,22,/
Cc1c(NC(=O)CN2C(=O)NC(C)(c3ccc4c(c3)OCCO4)C2=O)c(=O)n(-c2ccccc2)n1C (configuration not stated),12,1.1,6,-5
COc1ccc(S(=O)(=O)N(C)C[C@H]2Oc3ccc(NC(=O)Nc4ccc5c(c4)OCO5)cc3CC(=O)N([C@@H](C)CO)C[C@@H]2C)cc1,-6,/,/,/
Cc1nnc(SCC(=O)NNC(=O)c2ccco2)n1-c1cccc(Cl)c1,-7,1.1,20,-6
CCOc1ccc2nc(NC(=O)c3ccoc3C)sc2c1,46,0.4,30,58*
CC(=O)N1CCN(c2ccc(NC(=O)c3ccco3)cc2Cl)CC1,0,/,/,/
CCNc1nc(Nc2ccc(C)c(Cl)c2)c2cnn(C)c2n1,-2,/,/,/
Cc1nn(-c2ccccc2)c(Cl)c1/C=N/NC(=O)c1ccc(NS(=O)(=O)c2cccs2)cc1,/,0.3,50,71*
COc1ccc2nc(NC(=O)c3ccccc3F)sc2c1,69*,/,/,/
CC1(C)N=C(N)N=C(N)N1CCCCc1ccccc1,67*,/,/,/
COc1ccc(NC(=O)c2csc(Cc3ccccc3)n2)cc1,13,0.8,9,16
COc1ccc2c(c1)c(C(=O)OCCN(C)C)c(C)n2C,-1,1,30,0
O=C(O)c1[nH]c2ccccc2c1C(c1ccccc1)c1c(C(=O)O)[nH]c2ccccc12,-11,/,/,/
CC(=O)Nc1ccc(C(=O)Nc2ccc3c(c2)OCCO3)cc1,18,/,/,/
Cc1cccc(-c2nc3cc([N+](=O)[O-])ccc3o2)c1,19,0.8,6,18
CCN1C(=O)C2(SC(NC(C)=O)=NN2C(C)=O)c2cc(C)ccc21 (configuration not stated),-10,1,1,0
CC(C)COCc1ccc(O)c2ncccc12,52*,1,14,-5
SMILES,C8 TRAIL sens,FLuc stim CS,PPC-1+TRAIL kill,FLuc inh counter
CC(C)(C)OC(=O)NCc1ccc(NC(=O)c2nc[nH]c2C(=O)NCCCNC(=O)c2[nH]cnc2C(=O)Nc2ccc(CNC(=O)OC(C)(C)C)cc2)cc1,83*,/,/,/
O=C1/C(=C/c2cccs2)Sc2ccccc21,0,0.3,11,68*
O=C(OCc1ccc(COC(=O)c2cccnc2Cl)cc1)c1cccnc1Cl,1,1.1,2,-10
CC(C)C(=O)Nc1cccc(C(=O)OCC(=O)c2ccc(Cl)cc2Cl)c1,15,0.5,20,54*
Nc1c2c(nc3sc4c(c13)CCCCC4)CCCCC2,65*,0.4,4,62*
Clc1ccc(-c2nnc(NC3=NCCCCC3)o2)cc1,47,0.2,48,78*
